According to ChEMBL document CHEMBL1932916, “A carbamate-based approach to primaquine prodrugs: antimalarial activity, chemical stability and enzymatic activation” (Bioorg Med Chem, 2012):
The source made the active and inactive calls. No cut-off for these calls is given here.

Assays:
[1] = Alkaline hydrolysis of the compound assessed as rate constant by HPLC analysis; format: physicochemical
How it was run: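 Borate and NaOH buffers with 20% (v/v) acetonitrile, ionic strength 0.5 M (NaClO4), 37 °C. Alkyl carbamates followed by HPLC (RP-8 column, acetonitrile/water/KH2PO4 1 M 55:40:5) as substrate loss and primaquine formation; aliquots neutralised with HCl before injection; aryl carbamates by fixed-wavelength UV decay of substrate. Second-order constant k_OH.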

[2] = tested on: Liver; assay: Prodrug activation in rat liver homogenate assessed as rate constant by HPLC analysis; format: tissue-based; details: tissue homogenate
How it was run: (§1)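 Liver homogenate at 2 mg protein/mL in pH 7.4 PBS, 37 °C, with NADPH-generating system (glucose-6-phosphate 6.25 mM, NADP 1.25 mM, MgCl2 6 mM, G6PDH 2.5 U/mL). Substrates dissolved in PBS at initial 0.25–5.0 mM. HPLC followed substrate loss and primaquine formation. First-order k_liver determined in triplicate.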

[3] = tested on: Liver; assay: Half life for prodrug activation in rat liver homogenate by HPLC analysis; format: tissue-based; details: in vitro; how it was run: as §1
[4] = Octanol-phosphate buffer partition coefficient, log D of the compound at pH 7.4 after 30 mins by HPLC analysis; format: physicochemical
How it was run: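 1-Octanol and pH 7.4 phosphate buffer, mutually pre-saturated, 22 °C. Compound dissolved in octanol and the mixture shaken 30 min to equilibrium. Each phase assayed by HPLC, and D taken as the octanol/buffer peak-area ratio. Mean of three experiments.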

[5] = tested on: Plasma; assay: Stability of the compound in 50% human plasma for 3 hrs by HPLC analysis; format: ADME, cell-free
How it was run: (§2)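 Pooled heparinised plasma from healthy donors, stored at -70 °C, diluted to 50% (v/v) with pH 7.4 isotonic phosphate buffer. Carbamate added from 10^-2 M stock, 37 °C. Aliquots quenched into acetonitrile, then HPLC quantitation of substrate, primaquine and, for aryl esters, phenol against standards. First-order k_plasma determined in triplicate.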

[6] = tested on: Liver; assay: Prodrug activation in rat liver homogenate assessed as primaquine release by HPLC analysis; format: tissue-based; details: tissue homogenate; how it was run: as §1
[7] = Gametocytocidal activity against Plasmodium berghei ANKA 25R/10 infected in Balb/C mouse assessed as infected mosquitoes at 15 mg/kg, ip after 2 hrs feed Anopheles stephensi mosquitoes for 2 hrs on compound treated animals measured after 10 days post feed by stereomicroscopy (reference value: 91%); format: functional; details: route intraperitoneal
How it was run: (§3)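 Balb C mice infected ip with 10^7 P. berghei ANKA 25R/10-parasitised erythrocytes. At day 4, once gametocytes were seen on Giemsa films, mice were grouped (six per group). A single ip dose of 15 mg/kg was given, with saline-treated controls run separately for each compound. After 2 h, anaesthetised mice were fed to A. stephensi. Midgut oocysts counted at day 10 post-feed; reported as % infected mosquitoes and mean oocysts per mosquito.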

[8] = tested on: Plasmodium berghei ANKA; assay: Gametocytocidal activity against Plasmodium berghei ANKA 25R/10 infected in Balb/C mouse assessed as reduction in number of oocysts per mosquito at 15 mg/kg, ip after 2 hrs feed Anopheles stephensi mosquitoes for 2 hrs on compound treated animals measured after 10 days post feed by stereomicroscopy; format: functional, organism-based; design: dose 15 mg/kg; how it was run: as §3
[9] = Dissociation constant, pKa of the compound; format: physicochemical
[10] = Half life in aqueous buffer pH 7.4 by HPLC analysis; format: physicochemical
How it was run: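 Non-enzymatic hydrolysis in pH 7.4 phosphate buffer, 20% (v/v) acetonitrile, 37 °C. Reaction followed by HPLC (RP-8 column, acetonitrile/water/KH2PO4 eluant) monitoring substrate loss and primaquine formation.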

[11] = tested on: Plasma; assay: Half life for prodrug activation in 50% human plasma by HPLC analysis; format: cell-free; how it was run: as §2
[12] = Gametocytocidal activity against Plasmodium berghei ANKA 25R/10 infected in Balb/C mouse assessed as infected mosquitoes at 15 mg/kg, ip after 2 hrs feed Anopheles stephensi mosquitoes for 2 hrs on compound treated animals measured after 10 days post feed by stereomicroscopy (reference value: 80%); format: functional; details: route intraperitoneal; how it was run: as §3
[13] = tested on: Plasma; assay: Prodrug activation in 50% human plasma assessed as rate constant by HPLC analysis; format: cell-free; how it was run: as §2
[14] = tested on: Plasma; assay: Prodrug activation in 50% human plasma preincubated with 20 mM DIFP by HPLC analysis; format: cell-free
How it was run: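 Same 50% human plasma incubation at 37 °C with HPLC monitoring, but plasma pre-incubated with 20 mM DIFP to inhibit serine cholinesterase before substrate addition.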

SMILES	Activity [1]	Drug metabolism [2] [×10⁻² /hr]	t1/2 [3] [h]	logD at 0.5 h [4]	Stability [5]	Drug metabolism [6]	Activity [7] [%]	Activity [8]	pKa [9]	half-life [10] [h]	t1/2 [11] [h]	Activity [12] [%]	Drug metabolism [13]	Drug metabolism [14]
CCCCCCOC(=O)NCCCC(C)Nc1cc(OC)cc2cccnc12 (centres undefined)	3.49 ×10⁻⁷ /M/s	6.63	10.4	4.64	Stable	Not Active	24	Active						
COc1cc(NC(C)CCCNC(=O)Oc2ccc([N+](=O)[O-])cc2)c2ncccc2c1 (centres undefined)	2.4 ×10⁴ /M/s			4.23					7.14	0.035	0.00267			
COc1cc(NC(C)CCCNC(=O)OCC(F)(F)F)c2ncccc2c1 (centres undefined)	3.95 ×10⁻³ /M/s	5.04	13.7	3.41	Stable	Not Active	72		12.4					
CCOC(=O)NCCCC(C)Nc1cc(OC)cc2cccnc12 (centres undefined)	9.34 ×10⁻⁷ /M/s	4.56	15.1	3.02	Stable	Not Active	19	Active	15.9					
COc1cc(NC(C)CCCN)c2ncccc2c1 (centres undefined) [PRIMAQUINE]								Active				3.9		
CCOC(=O)COC(=O)NCCCC(C)Nc1cc(OC)cc2cccnc12 (centres undefined)	2.5 M⁻¹ s⁻¹			3.09					12.9	240				
COc1ccc(OC(=O)NCCCC(C)Nc2cc(OC)cc3cccnc23)cc1 (centres undefined)	9.1 ×10⁻¹ /M/s	6.7	10.3	4.23					10.2	> 720	7.78	74	2.45 ×10⁻⁵ /s	
COc1cc(NC(C)CCCNC(=O)Oc2ccc(Cl)cc2)c2ncccc2c1 (centres undefined)	7.17 M⁻¹ s⁻¹	5.85	11.8	4.44					9.38	96	0.638		3.06 ×10⁻⁴ /s	Not Active
COc1cc(NC(C)CCCNC(=O)Oc2ccccc2)c2ncccc2c1 (centres undefined)	2.64 M⁻¹ s⁻¹	7.26	9.5	4.27				Active	9.95	288	3.62	65	5.34 ×10⁻⁵ /s	
